Measured values taken from ChEMBL document CHEMBL1124216, “A novel class of potential central nervous system agents. 3-Phenyl-2-(1-piperazinyl)-5H-1-benzazepines” (1988).

Tests used:
Type in all cases: functional
Mus musculus [1] = experiment: Exploratory activity of mice determined by an antimex activity meter, 50 mg/kg of dose was administered perorally; details: Mus musculus, po
In short: (§1)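 Male Std-ddY mice (20-25 g), five per dose; compound in 0.5% aqueous tragacanth given orally. Two hours later each mouse placed in an Animex activity meter cage and locomotor activity counted for 3 min. Mean suppression expressed as percent inhibition of control; ED50 by Litchfield-Wilcoxon.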

Rattus norvegicus [2] = experiment: Inhibition of self-stimulation response in rats when administered perorally.; details: po
In short: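 Male Wistar HLA rats (300-400 g) with chronic electrodes in the lateral posterior hypothalamus, lever-pressing steadily at 50-100/min. Self-stimulation counted for 10 min before and 2 h after oral dosing. ED50 is the dose causing ≥50% rate inhibition in half the rats (Litchfield-Wilcoxon).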

Mus musculus [3] = experiment: Concentration of compound that causes ptosis in the mice when administered perorally; details: po
In short: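 Five male Std-ddY mice per group were dosed orally in 0.5% aqueous tragacanth. At 2 h, eyelid closure was scored macroscopically (8 open to 0 fully closed). Group mean scores formed a dose-response curve. ED50 was the dose reducing the mean score to 50%.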

Mus musculus [4] = experiment: The homovanillic acid (HVA) levels in mouse brain at 50 mg/kg of dose.
In short: (§2)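 Mice dosed orally in 0.5% aqueous tragacanth; brains of five mice per compound pooled. Homovanillic acid measured in brain extracts and reported as brain level.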

Canis familiaris [5] = experiment: Inhibition of apomorphine induced emesis in dogs at 1 mg/kg of dose.; details: Canis lupus familiaris
In short: (§3)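 Beagle dogs (10-15 kg), groups of three, given compound po in a gelatin capsule; 2 h later apomorphine hydrochloride 0.3 mg/kg sc. Vomiting counted for 1 h; mean inhibition as percent of control. ED50 is the dose giving 50% inhibition of emesis, by Litchfield-Wilcoxon.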

Mus musculus [6] = experiment: Exploratory activity of mice determined by an antimex activity meter, when administered perorally; details: po; in short: as §1
Mus musculus [7] = experiment: Antiexploratory activity (EXPL) of mice determined by an antimex activity meter, 50 mg/kg of dose was administered perorally; potent inhibition; details: route oral
Mus musculus [8] = experiment: (§4) 3,4 -Dihydroxy phenylacetic acid (DOPAC) levels in mouse brain at 50 mg/kg dose.
In short: (§5)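 Male Std-ddY mice, 20-25 g, dosed orally with compound in 0.5% aqueous tragacanth. DOPAC was measured fluorometrically after purification by column chromatography on Sephadex G-10 and QAE-Sephadex. Brains from five mice per compound were pooled for each determination.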

Mus musculus [9] = experiment: Inhibition of conditioned avoidance response in mice when administered perorally; details: po
In short: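 One-way active avoidance in male Std-ddY mice in a dark/light two-compartment box. Mice trained to move to the lit side on a warning stimulus to escape floor shock; groups of 10 avoiding at >80% in 10 trials. Compound po in 0.5% tragacanth. ED50 is the dose halving avoidance rate (Litchfield-Wilcoxon).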

Mus musculus [10] = experiment: (§6) 3,4 -Dihydroxy phenylacetic acid (DOPAC) levels in mouse brain at 10 mg/kg dose.; in short: as §5
Mus musculus [11] = experiment: Concentration of compound that causes catalepsy in the mice when administered perorally; details: po
In short: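 Male Std-ddY mice were dosed orally, vehicle 0.5% aqueous tragacanth. At 2 h, forepaws were placed on a rod 4.5 cm high. Failure to remove the paws within 30 s in three successive trials was scored cataleptic. ED50 was the dose giving catalepsy in 50% of mice (Litchfield-Wilcoxon).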

Mus musculus [12] = experiment: Exploratory activity of mice determined by an antimex activity meter, 10 mg/kg of dose was administered perorally; details: route oral
Canis familiaris [13] = experiment: Inhibition of apomorphine induced emesis in dogs when administered perorally; details: Canis lupus familiaris, po; in short: as §3
Mus musculus [14] = experiment: Antireserpine activity (RES) of mice after peroral administration of 50 mg/kg of compound; No inhibition; details: route oral
Mus musculus [15] = experiment: The homovanillic acid (HVA) levels in mouse brain at 10 mg/kg of dose.; in short: as §2
Mus musculus [16] = experiment: Antiexploratory activity (EXPL) of mice determined by an antimex activity meter, 10 mg/kg of dose was administered perorally; Slight inhibition (31-50%); details: route oral
Mus musculus [17] = experiment: Antireserpine activity (RES) of mice after peroral administration of 100 mg/kg of compound; No inhibition; details: route oral
Mus musculus [18] = experiment: Antimaximal electroshock seizure (MES) activity in mice after peroral administration of 100 mg/kg of compound; 0/5; details: route oral
Mus musculus [19] = experiment: Antipentylene tetrazole activity was determined in mice when administered perorally; details: po
In short: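 Groups of five male Std-ddY mice received compound orally in 0.5% tragacanth, then pentylenetetrazole 175 mg/kg ip. Blockade of the tonic extensor component scored as anticonvulsant. ED50 was the dose protecting 50% of animals (Litchfield-Wilcoxon).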

Mus musculus [20] = experiment: Antimaximal electroshock seizure activity was determined in mice when administered perorally; details: po
Mus musculus [21] = experiment: Antitremorine activity(TRM) of mice after peroral administration of 100 mg/kg of compound; No inhibition; details: route oral
Mus musculus [22] = experiment: Antiexploratory activity (EXPL) of mice determined by an antimex activity meter, 100 mg/kg of dose was administered perorally; details: route oral
Mus musculus [23] = experiment: Antitremorine activity(TRM) of mice after peroral administration of 100 mg/kg of compound; Slight inhibition (31-50%); details: route oral
Mus musculus [24] = experiment: Antiexploratory activity (EXPL) of mice determined by an antimex activity meter, 100 mg/kg of dose was administered perorally; potent inhibition; details: route oral
Mus musculus [25] = experiment: Exploratory activity of mice determined by an antimex activity meter, 100 mg/kg of dose was administered perorally; details: route oral; in short: as §1
Mus musculus [26] = experiment: The homovanillic acid (HVA)levels in mouse brain at 10 mg/kg of dose.
In short: (§7)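 Male Std-ddY mice (20-25 g) dosed orally with compound in 0.5% aqueous tragacanth (solution or suspension). Brain homovanillic acid (HVA) determined by a published method. Brains from five mice per compound pooled for one determination.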

Mus musculus [27] = experiment: The homovanillic acid (HVA)levels in mouse brain at 50 mg/kg of dose.; in short: as §7
Mus musculus [28] = experiment: Antiexploratory activity (EXPL) of mice determined by an antimex activity meter, 10 mg/kg of dose was administered perorally; details: route oral
In short: (§8)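 Male Std-ddY mice (20-25 g), five per dose, given compound orally in 0.5% aqueous tragacanth. Two hours later each mouse was placed in the activity-meter cage and locomotor activity was counted for 3 min. Suppression is expressed as percent inhibition of control. ED50 (dose giving 50% inhibition) calculated by Litchfield-Wilcoxon.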

Canis familiaris [29] = experiment: Inhibition of apomorphine induced emesis in dogs at 2 mg/kg of dose.; details: Canis lupus familiaris; in short: as §3
Rattus norvegicus [30] = experiment: Inhibition of self stimulation response in rats when administered perorally.; details: po
In short: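 Male Wistar HLA rats (300-400 g) with chronic electrodes implanted in the lateral posterior hypothalamus; only rats lever-pressing steadily at 50-100/min were used. Compound given po in 0.5% tragacanth. Self-stimulation counted for 10 min before and 2 h after dosing. ED50 is the dose giving ≥50% rate inhibition in 50% of rats (Litchfield-Wilcoxon).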

Mus musculus [31] = experiment: Antiexploratory activity (EXPL) of mice determined by an antimex activity meter, 50 mg/kg of dose was administered perorally; details: route oral; in short: as §8
Mus musculus [32] = experiment: as §4; remark: listed apart in the source
In short: (§9)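 Male Std-ddY mice (20-25 g) dosed orally with compound dissolved or suspended in 0.5% aqueous tragacanth. DOPAC measured fluorometrically after purification by column chromatography on Sephadex G-10 and QAE-Sephadex. Brains from five mice per compound pooled for the determination.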

Mus musculus [33] = experiment: Antiexploratory activity (EXPL) of mice determined by an antimex activity meter, when administered perorally; details: po; in short: as §8
Mus musculus [34] = experiment: as §6; in short: as §9; remark: listed apart in the source

SMILES	ED50 (Rattus norvegicus [2]) [mg/kg]	ED50 (Mus musculus [3]) [mg/kg]	Control (Mus musculus [4]) [%]	inhibition in vivo at 1 mg/kg (Canis familiaris [5]) [%]	ED50 (Mus musculus [6]) [mg/kg]	Control (Mus musculus [8]) [%]	ED50 (Mus musculus [9]) [mg/kg]	Control (Mus musculus [10]) [%]	ED50 (Mus musculus [11]) [mg/kg]	inhibition in vivo at 10 mg/kg (Mus musculus [12]) [%]	ED50 (Canis familiaris [13]) [mg/kg]	Control (Mus musculus [15]) [%]	inhibition in vivo at 100 mg/kg (Mus musculus [17]) [%]	Activity (Mus musculus [18])	further results
CN1CCN(C2=Nc3ccccc3CC=C2c2ccc(F)cc2)CC1.Cl.Cl	4.05	61	400	100	8.15	306	14.6	188	21.5	43.3	0.28	197	–	–	inhibition in vivo at 50 mg/kg (Mus musculus [1]): 79.3%; inhibition in vivo at 50 mg/kg (Mus musculus [7]): > 70%; inhibition in vivo at 50 mg/kg (Mus musculus [14]): < 30%; inhibition in vivo at 10 mg/kg (Mus musculus [16]): 31%
Cl.Cl.OCCN1CCN(C2=Nc3ccc(F)cc3CC=C2c2ccccc2)CC1	–	–	–	–	–	–	–	–	–	–	–	–	< 30	0	ED50 (Mus musculus [19]): > 500 mg/kg; ED50 (Mus musculus [20]): > 500 mg/kg; inhibition in vivo at 100 mg/kg (Mus musculus [21]): < 30%; inhibition in vivo at 100 mg/kg (Mus musculus [22]): > 71%
Cl.Cl.OCCN1CCN(C2=Nc3ccccc3CC=C2c2ccc(Cl)cc2)CC1	25.4	88.7	382	95.5	73.1	289	38.1	186	66.8	40.8	0.19	265	< 30	0	inhibition in vivo at 100 mg/kg (Mus musculus [23]): 31%; inhibition in vivo at 100 mg/kg (Mus musculus [24]): > 71%; inhibition in vivo at 100 mg/kg (Mus musculus [25]): 57.3%
CN(C)CCCN1c2ccccc2Sc2ccc(Cl)cc21 [CHLORPROMAZINE]	–	24.9	–	–	–	–	5.59	–	7.81	–	4.53	–	–	–	Control % at 10 mg/kg (Mus musculus [26]): 203%; Control % at 50 mg/kg (Mus musculus [27]): 304%; inhibition in vivo at 10 mg/kg (Mus musculus [28]): 46.3%; inhibition in vivo at 2 mg/kg (Canis familiaris [29]): 22.2%; ED50 (Rattus norvegicus [30]): 6.68 mg/kg; inhibition in vivo at 50 mg/kg (Mus musculus [31]): 90.1%; Control % at 50 mg/kg (Mus musculus [32]): 303%; ED50 (Mus musculus [33]): 8.26 mg/kg; Control % at 10 mg/kg (Mus musculus [34]): 232%
